Assay results as given in ChEMBL document CHEMBL1131002, “2beta-Substituted analogues of 4'-iodococaine: synthesis and dopamine transporter binding potencies” (J Med Chem, 1998).

These compounds were tested against Sodium-dependent dopamine transporter (Rattus norvegicus, UniProt P23977) (assay: Inhibition of dopamine Transporter Affinity against rat whole brain using [3H]WIN-35428 as radioligand).
Format: tissue-based

Chain of Sodium-dependent dopamine transporter (P23977 whole entry): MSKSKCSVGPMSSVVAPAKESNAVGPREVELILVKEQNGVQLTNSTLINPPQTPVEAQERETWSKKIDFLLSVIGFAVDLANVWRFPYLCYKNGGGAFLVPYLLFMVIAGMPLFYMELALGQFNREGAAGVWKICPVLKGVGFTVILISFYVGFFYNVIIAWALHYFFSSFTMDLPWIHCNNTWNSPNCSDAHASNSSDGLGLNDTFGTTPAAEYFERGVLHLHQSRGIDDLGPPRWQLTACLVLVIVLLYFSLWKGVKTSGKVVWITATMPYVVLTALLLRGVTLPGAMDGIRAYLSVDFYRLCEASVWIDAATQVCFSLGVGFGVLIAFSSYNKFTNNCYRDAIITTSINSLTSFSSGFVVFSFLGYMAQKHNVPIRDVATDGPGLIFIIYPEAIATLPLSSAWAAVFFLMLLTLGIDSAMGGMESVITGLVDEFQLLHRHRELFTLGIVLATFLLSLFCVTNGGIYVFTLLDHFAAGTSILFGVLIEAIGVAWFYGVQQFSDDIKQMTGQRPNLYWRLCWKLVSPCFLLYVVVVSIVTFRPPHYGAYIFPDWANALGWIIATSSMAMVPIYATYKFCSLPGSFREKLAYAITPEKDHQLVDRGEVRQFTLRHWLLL

| SMILES | IC50 [µM] |
| --- | --- |
| CC(=O)OC[C@@H]1C2CCC(C[C@@H]1OC(=O)c1ccc(I)cc1)N2C (stereo not given in full) | 3 |
| CNC(=O)[C@@H]1C2CCC(C[C@@H]1OC(=O)c1ccc(I)cc1)N2C (stereo not given in full) | > 100 |
| CN1C2CCC1[C@@H](C(=O)Oc1ccccc1)[C@@H](OC(=O)c1ccc(I)cc1)C2 (stereo not given in full) | 2.02 |
| CN1C2CCC1[C@@H](C(=O)OCc1ccccc1)[C@@H](OC(=O)c1ccc(I)cc1)C2 (stereo not given in full) | 4.6 |
| CC(C)OC(=O)[C@@H]1C2CCC(C[C@@H]1OC(=O)c1ccc(I)cc1)N2C (stereo not given in full) | 1.38 |
| CN1C2CCC1[C@@H](c1nc(-c3ccccc3)no1)[C@@H](OC(=O)c1ccc(I)cc1)C2 (stereo not given in full) | 3.46 |
| C=C[C@@H]1C2CCC(C[C@@H]1OC(=O)c1ccc(I)cc1)N2C (stereo not given in full) | 2.17 |
| CC(C)OC(=O)[C@@H]1C2CCC(C[C@@H]1OC(=O)c1ccc(I)cc1O)N2C (stereo not given in full) | 0.663 |
| COC(=O)[C@@H]1C2CCC(C[C@@H]1OC(=O)c1ccccc1O)N2C (stereo not given in full) | 0.025 |
| CN1C2CCC1[C@@H](CO)[C@@H](OC(=O)c1ccc(I)cc1)C2 (stereo not given in full) | 6.21 |
| CC[C@@H]1C2CCC(C[C@@H]1OC(=O)c1ccc(I)cc1)N2C (stereo not given in full) | 2.69 |
| COC(=O)[C@@H]1C2CCC(C[C@@H]1OC(=O)c1ccc(I)cc1O)N2C (stereo not given in full) | 0.215 |
| CCOC(=O)[C@@H]1C2CCC(C[C@@H]1OC(=O)c1ccc(I)cc1)N2C (stereo not given in full) | 2.03 |

These compounds were tested against T1, Monoamine transporters; Norepininephrine & dopamine (Rattus norvegicus) (UniProt P23977+Q9WTR4) (assay: (§1) Selectivity for Norepinephrine and Dopamine Transporters was evaluated).
Format: protein assay

| SMILES | Selectivity |
| --- | --- |
| CC(C)OC(=O)[C@@H]1C2CCC(C[C@@H]1OC(=O)c1ccc(I)cc1O)N2C (stereo not given in full) | 52.5 |
| COC(=O)[C@@H]1C2CCC(C[C@@H]1OC(=O)c1ccc(I)cc1)N2C (stereo not given in full) | 7.3 |
| COC(=O)[C@@H]1C2CCC(C[C@@H]1OC(=O)c1ccccc1O)N2C (stereo not given in full) | 1.9 |
| COC(=O)[C@@H]1C2CCC(C[C@@H]1OC(=O)c1ccc(I)cc1O)N2C (stereo not given in full) | 4.7 |

The compounds below were run against T1, Monoamine transporters; Norepininephrine & dopamine (Rattus norvegicus) (assay: as §1).
Format: protein assay
Target sequence in this assay (P23977 whole entry): as above
Target sequence in this assay (Q9WTR4 1-597): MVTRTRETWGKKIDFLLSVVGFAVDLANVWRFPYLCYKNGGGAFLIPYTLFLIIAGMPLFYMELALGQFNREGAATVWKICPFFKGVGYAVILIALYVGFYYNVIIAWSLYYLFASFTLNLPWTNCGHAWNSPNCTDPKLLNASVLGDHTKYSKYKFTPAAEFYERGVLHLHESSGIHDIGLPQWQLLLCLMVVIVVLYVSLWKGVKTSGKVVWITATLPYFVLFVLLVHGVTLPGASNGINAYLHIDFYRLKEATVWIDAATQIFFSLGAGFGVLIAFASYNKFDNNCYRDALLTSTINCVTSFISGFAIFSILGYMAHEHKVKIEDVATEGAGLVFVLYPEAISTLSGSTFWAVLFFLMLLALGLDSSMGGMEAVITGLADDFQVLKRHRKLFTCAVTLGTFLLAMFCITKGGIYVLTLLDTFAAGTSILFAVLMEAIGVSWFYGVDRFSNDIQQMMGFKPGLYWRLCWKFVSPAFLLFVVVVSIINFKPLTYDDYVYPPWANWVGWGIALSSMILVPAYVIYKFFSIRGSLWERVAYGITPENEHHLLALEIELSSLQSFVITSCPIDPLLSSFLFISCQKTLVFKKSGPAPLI

| SMILES | Selectivity |
| --- | --- |
| CC(C)OC(=O)[C@@H]1C2CCC(C[C@@H]1OC(=O)c1ccc(I)cc1O)N2C (stereo not given in full) | 6.8 |
| COC(=O)[C@@H]1C2CCC(C[C@@H]1OC(=O)c1ccc(I)cc1)N2C (stereo not given in full) | 0.4 |
| COC(=O)[C@@H]1C2CCC(C[C@@H]1OC(=O)c1ccccc1O)N2C (stereo not given in full) | 5.7 |
| COC(=O)[C@@H]1C2CCC(C[C@@H]1OC(=O)c1ccc(I)cc1O)N2C (stereo not given in full) | 0.9 |

Each compound was assayed against Sodium-dependent serotonin transporter (Rattus norvegicus, UniProt P31652) (assay: Inhibition of serotonin Transporter Affinity against rat whole brain using [3H]paroxetine as radioligand).
Chain of Sodium-dependent serotonin transporter (P31652 whole entry): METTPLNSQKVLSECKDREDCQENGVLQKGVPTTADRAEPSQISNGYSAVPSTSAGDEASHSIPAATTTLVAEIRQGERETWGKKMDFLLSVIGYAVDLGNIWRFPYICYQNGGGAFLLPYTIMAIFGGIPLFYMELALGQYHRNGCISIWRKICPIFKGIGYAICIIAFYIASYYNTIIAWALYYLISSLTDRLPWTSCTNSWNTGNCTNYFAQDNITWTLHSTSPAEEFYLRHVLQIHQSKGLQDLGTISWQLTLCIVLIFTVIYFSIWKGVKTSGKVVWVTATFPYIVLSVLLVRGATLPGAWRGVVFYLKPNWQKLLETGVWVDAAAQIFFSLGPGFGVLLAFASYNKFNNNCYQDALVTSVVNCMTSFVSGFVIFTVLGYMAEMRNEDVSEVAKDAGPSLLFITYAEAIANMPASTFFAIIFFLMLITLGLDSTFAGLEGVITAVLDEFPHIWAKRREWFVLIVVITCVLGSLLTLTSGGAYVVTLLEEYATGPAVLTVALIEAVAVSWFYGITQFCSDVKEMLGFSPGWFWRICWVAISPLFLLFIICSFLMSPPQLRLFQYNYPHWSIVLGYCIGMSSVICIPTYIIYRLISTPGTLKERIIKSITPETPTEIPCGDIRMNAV

| SMILES | IC50 [µM] |
| --- | --- |
| CC(C)OC(=O)[C@@H]1C2CCC(C[C@@H]1OC(=O)c1ccc(I)cc1O)N2C (stereo not given in full) | 4.51 |
| COC(=O)[C@@H]1C2CCC(C[C@@H]1OC(=O)c1ccc(I)cc1)N2C (stereo not given in full) | 1.05 |
| COC(=O)[C@@H]1C2CCC(C[C@@H]1OC(=O)c1ccccc1O)N2C (stereo not given in full) | 0.143 |
| COC(=O)[C@@H]1C2CCC(C[C@@H]1OC(=O)c1ccc(I)cc1O)N2C (stereo not given in full) | 0.195 |

What follows are compounds tested against Norepinephrine transporter (Rattus norvegicus, UniProt Q9WTR4) (assay: Inhibition of norepinephrine Transporter Affinity against rat whole brain using [3H]nisoxetine radioligand).
Outline: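 Whole brain minus cerebellum membranes in 50 mM Tris-HCl pH 7.4 with 300 mM NaCl and 5 mM KCl. Displacement of 0.7 nM [3H]nisoxetine. Incubated 40 min at 25 °C, then filtered on BSA-soaked GF/B. 1 μM desipramine defined nonspecific binding.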

Chain of Norepinephrine transporter (Q9WTR4 whole entry): as the sequence (Q9WTR4 1-597) above

| SMILES | IC50 [µM] |
| --- | --- |
| CC(C)OC(=O)[C@@H]1C2CCC(C[C@@H]1OC(=O)c1ccc(I)cc1O)N2C (stereo not given in full) | 34.8 |
| COC(=O)[C@@H]1C2CCC(C[C@@H]1OC(=O)c1ccc(I)cc1)N2C (stereo not given in full) | 18.5 |
| COC(=O)[C@@H]1C2CCC(C[C@@H]1OC(=O)c1ccccc1O)N2C (stereo not given in full) | 0.048 |
| COC(=O)[C@H]1[C@@H](c2ccc(F)cc2)C[C@H]2CC[C@H]1N2C | 0.258 |
| COC(=O)[C@@H]1C2CCC(C[C@@H]1OC(=O)c1ccc(I)cc1O)N2C (stereo not given in full) | 1.02 |
